Experimental data reported in ChEMBL document CHEMBL3526015, “Metabolism of the c-Fos/activator protein-1 inhibitor T-5224 by multiple human UDP-glucuronosyltransferase isoforms” (Drug Metab Dispos, 2011).

What was measured:
Liver microsome [1] = test: Drug level in pooled human liver microsomes treated with 10 uM T-5224 assessed as compound formation after 5 to 30 mins by HPLC method; type: ADME
In short: (§1)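 Pooled human liver microsomes at 0.5 mg protein/mL, or pooled intestinal microsomes at 0.25 mg/mL, in 50 mM Tris-HCl pH 7.5, 8 mM MgCl2, alamethicin, with 2 mM UDPGA. T-5224 at 10 μM, 10 min at 37°C after 5 min preincubation; stopped with acetonitrile. HPLC with UV at 290 nm. Linearity was tested over 0.1–1.0 mg/mL protein and 5–30 min.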

[2] = Drug level in pooled human intestinal microsomes treated with 10 uM T-5224 assessed as compound formation after 5 to 30 mins by HPLC method; type: ADME, Intestine, Microsome; in short: as §1
Liver microsome [3] = test: Drug level in pooled human liver microsomes treated with 10 uM T-5224 assessed as compound formation after 10 mins by HPLC method; type: ADME; in short: as §1
[4] = target: T1, UDP-glucuronosyltransferase 1A8 (Homo sapiens, UniProt Q9HAW9); test: Drug level assessed as human UGT1A8-mediated compound formation from 5 to 50 uM T-5224 after 10 to 60 mins in presence of UDP-glucuronic acid by HPLC method; type: ADME; conditions: recombinant enzyme
T1 sequence (Q9HAW9 whole entry): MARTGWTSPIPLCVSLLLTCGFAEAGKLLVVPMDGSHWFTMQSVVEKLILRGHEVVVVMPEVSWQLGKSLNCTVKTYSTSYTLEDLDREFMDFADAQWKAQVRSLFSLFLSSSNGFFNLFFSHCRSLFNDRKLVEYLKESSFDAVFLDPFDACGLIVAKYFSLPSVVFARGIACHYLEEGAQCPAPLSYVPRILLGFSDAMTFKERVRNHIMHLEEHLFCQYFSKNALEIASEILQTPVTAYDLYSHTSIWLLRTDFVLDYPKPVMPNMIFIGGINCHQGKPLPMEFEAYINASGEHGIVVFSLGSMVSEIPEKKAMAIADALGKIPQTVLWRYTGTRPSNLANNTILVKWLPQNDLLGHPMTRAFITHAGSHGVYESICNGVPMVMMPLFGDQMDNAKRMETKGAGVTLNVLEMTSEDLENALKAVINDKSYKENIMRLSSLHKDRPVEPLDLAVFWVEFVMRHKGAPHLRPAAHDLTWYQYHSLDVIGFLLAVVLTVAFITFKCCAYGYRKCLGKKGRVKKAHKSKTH
In short: (§2)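 Recombinant human UGT microsomes from baculovirus-infected insect cells, 0.1 mg protein/mL, in 50 mM Tris-HCl pH 7.5, 8 mM MgCl2, alamethicin. T-5224 in DMSO (2% v/v final). Preincubated 5 min at 37°C, started with 2 mM UDPGA, run 60 min at 37°C and stopped with acetonitrile. Glucuronides resolved by C18 HPLC with UV at 290 nm. Linearity was checked at 0.05–0.2 mg/mL protein and 10–60 min.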

[5] = target: T2, UDP-glucuronosyltransferase 1A1 (Homo sapiens, UniProt P22309); test: Drug level assessed as human UGT1A1-mediated compound formation from 5 to 50 uM T-5224 after 10 to 60 mins in presence of UDP-glucuronic acid by HPLC method; type: ADME; conditions: recombinant enzyme; in short: as §2
T2 sequence (P22309 whole entry): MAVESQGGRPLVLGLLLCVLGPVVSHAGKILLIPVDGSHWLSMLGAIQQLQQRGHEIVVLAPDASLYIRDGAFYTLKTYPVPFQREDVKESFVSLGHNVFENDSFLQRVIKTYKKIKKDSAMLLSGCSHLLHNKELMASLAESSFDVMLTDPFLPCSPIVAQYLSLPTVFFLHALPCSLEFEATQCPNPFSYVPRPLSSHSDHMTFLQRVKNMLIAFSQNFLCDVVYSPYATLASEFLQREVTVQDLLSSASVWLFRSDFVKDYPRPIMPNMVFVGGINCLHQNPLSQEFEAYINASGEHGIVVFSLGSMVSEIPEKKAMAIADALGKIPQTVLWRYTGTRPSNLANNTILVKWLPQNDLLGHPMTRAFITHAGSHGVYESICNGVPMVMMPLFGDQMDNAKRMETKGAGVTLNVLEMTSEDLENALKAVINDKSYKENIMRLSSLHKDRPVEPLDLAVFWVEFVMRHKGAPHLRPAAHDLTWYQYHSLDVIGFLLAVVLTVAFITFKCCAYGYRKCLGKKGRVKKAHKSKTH

[6] = target: T3, UDP-glucuronosyltransferase 1A3 (Homo sapiens, UniProt P35503); test: Drug level assessed as human UGT1A3-mediated compound formation from 5 to 50 uM T-5224 after 60 mins in presence of UDP-glucuronic acid by HPLC method; type: ADME; conditions: recombinant enzyme, 1 h; in short: as §2
T3 sequence (P35503 whole entry): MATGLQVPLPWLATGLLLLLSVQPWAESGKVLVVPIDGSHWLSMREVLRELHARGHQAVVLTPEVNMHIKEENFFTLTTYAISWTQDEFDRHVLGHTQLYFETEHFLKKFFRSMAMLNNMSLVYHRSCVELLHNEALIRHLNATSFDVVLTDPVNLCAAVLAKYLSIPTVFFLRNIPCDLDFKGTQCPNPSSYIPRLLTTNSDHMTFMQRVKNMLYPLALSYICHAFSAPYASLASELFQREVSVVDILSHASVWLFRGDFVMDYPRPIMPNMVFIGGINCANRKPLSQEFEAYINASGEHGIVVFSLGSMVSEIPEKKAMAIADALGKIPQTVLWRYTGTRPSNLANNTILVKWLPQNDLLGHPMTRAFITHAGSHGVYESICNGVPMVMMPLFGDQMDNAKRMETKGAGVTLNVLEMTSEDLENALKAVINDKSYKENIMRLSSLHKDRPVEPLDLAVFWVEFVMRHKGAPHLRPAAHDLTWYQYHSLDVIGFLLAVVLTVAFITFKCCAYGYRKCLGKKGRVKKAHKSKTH

[7] = target: T3, UDP-glucuronosyltransferase 1A3; test: Drug level assessed as human UGT1A3-mediated compound formation from 5 to 50 uM T-5224 after 10 to 60 mins in presence of UDP-glucuronic acid by HPLC method; type: ADME; conditions: recombinant enzyme; in short: as §2
[8] = Drug level in pooled human intestinal microsomes treated with 10 uM T-5224 assessed as compound formation after 10 mins by HPLC method; type: ADME, Intestine, Microsome; in short: as §1
[9] = target: T2, UDP-glucuronosyltransferase 1A1; test: Drug level assessed as human UGT1A1-mediated compound formation from 5 to 50 uM T-5224 after 60 mins in presence of UDP-glucuronic acid using 0.05 to 0.2 mg/ml by HPLC method; type: ADME; conditions: recombinant enzyme, 1 h; in short: as §2
[10] = target: T2, UDP-glucuronosyltransferase 1A1; test: Drug level assessed as human UGT1A1-mediated compound formation from 5 to 50 uM T-5224 after 60 mins in presence of UDP-glucuronic acid by HPLC method; type: ADME; conditions: recombinant enzyme, 1 h; in short: as §2
[11] = target: T3, UDP-glucuronosyltransferase 1A3; test: Drug level assessed as human UGT1A3-mediated compound formation from 5 to 50 uM T-5224 after 60 mins in presence of UDP-glucuronic acid using 0.05 to 0.2 mg/ml by HPLC method; type: ADME; conditions: recombinant enzyme, 1 h; in short: as §2
Liver microsome [12] = test: Drug level in pooled human liver microsomes treated with 10 uM T-5224 assessed as compound formation after 10 mins using 0.1 to 1.0 mg/ml microsomal protein content by HPLC method; type: ADME; in short: as §1
[13] = Drug level in pooled human intestinal microsomes treated with 10 uM T-5224 assessed as compound formation after 10 mins using 0.1 to 1.0 mg/ml microsomal protein content by HPLC method; type: ADME, Intestine, Microsome; in short: as §1
[14] = target: T1, UDP-glucuronosyltransferase 1A8; test: Drug level assessed as human UGT1A8-mediated compound formation from 5 to 50 uM T-5224 after 60 mins in presence of UDP-glucuronic acid using 0.05 to 0.2 mg/ml by HPLC method; type: ADME; conditions: recombinant enzyme, 1 h; in short: as §2
Liver microsome [15] = test: Drug level in pooled human liver microsomes treated with T-5224 assessed as compound formation in presence of UDPGA by LC-MS/MS method; type: ADME
[16] = target: T1, UDP-glucuronosyltransferase 1A8; test: Drug level assessed as human UGT1A8-mediated compound formation from 5 to 50 uM T-5224 after 60 mins in presence of UDP-glucuronic acid by HPLC method; type: ADME; conditions: recombinant enzyme, 1 h; in short: as §2

O=C(O)CCc1cc(C(=O)c2ccc(OC3CCCC3)cc2O)ccc1OCc1ccc2c(O[C@@H]3O[C@H](C(=O)O)[C@@H](O)[C@H](O)[C@H]3O)noc2c1
Drug metabolism (Liver microsome [1]): Dose-dependent effect
Drug metabolism [2]: Dose-dependent effect
Drug metabolism (Liver microsome [3]): metabolite_detected
Drug metabolism [4]: Dose-dependent effect
Drug metabolism [5]: Dose-dependent effect
Drug metabolism [6]: metabolite_detected
Drug metabolism [7]: Dose-dependent effect
Drug metabolism [8]: metabolite_detected
Drug metabolism [9]: Dose-dependent effect
Drug metabolism [10]: metabolite_detected
Drug metabolism [11]: Dose-dependent effect
Drug metabolism (Liver microsome [12]): Dose-dependent effect
Drug metabolism [13]: Dose-dependent effect
Drug metabolism [14]: Dose-dependent effect
Drug metabolism (Liver microsome [15]): metabolite_detected
Drug metabolism [16]: metabolite_detected
